Broadly, the inhibition is the share of the control response that was lost under treatment. A word on the MIC: it is the smallest concentration in the dilution series that meets the test's criterion for growth inhibition.

Common to all, as to format: functional
Assay [1] has as its system Radical scavenging activity. Put plainly: Antioxidant activity of the compound assessed as DPPH free radical scavenging activity at 250 uM after 60 mins by spectrophotometric analysis relative to control. A digest of the protocol: (§1)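 DPPH• and sample stocks made in DMSO. DPPH• mixed with sample at several concentrations and brought to 4.0 mL in DMSO. Incubated 60 min at 25 °C in the dark, then absorbance read at 517 nm with solvent correction. Scavenging % = (A0−As)/A0×100 against a DPPH-only control. Ascorbic acid standard. Mean ± SD, n = 3.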
Background: DPPH is a stable violet radical that fades when it is reduced.

The test system of assay [2] is Radical scavenging activity. Put plainly: Antioxidant activity of the compound assessed as DPPH free radical scavenging activity at 125 uM after 60 mins by spectrophotometric analysis relative to control. Summed up:
as §1

Assay [3] relates to Radical scavenging activity. Put plainly: Antioxidant activity of the compound assessed as DPPH free radical scavenging activity at 187.5 uM after 60 mins by spectrophotometric analysis relative to control. A digest of the protocol:
as §1

For assay [4], the system named is Radical scavenging activity. Put plainly: Antioxidant activity of the compound assessed as DPPH free radical scavenging activity at 62.5 uM after 60 mins by spectrophotometric analysis relative to control. A digest of the protocol: as §1
Assay [5] concerns Staphylococcus aureus. As to the kind of experiment: Antibacterial activity against Staphylococcus aureus ATCC 25923 assessed as growth inhibition after 3 to 4 days by serial plate dilution method. Summed up: (§2)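 Serial dilution in Mueller-Hinton broth adjusted to pH 5.0 with phosphate buffer. Standardized bacterial suspension inoculated, 16-18 h at 37 °C. Agar-well plates also used: compounds in DMSO added to punched wells, DMSO solvent control, triplicate plates held at 37 °C for 3–4 days. MIC taken as lowest concentration with no visible growth. Range tested 1.56–25 µg/mL. Ciprofloxacin standard.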

Assay [6] has as its system Pseudomonas aeruginosa. Put plainly: Antibacterial activity against Pseudomonas aeruginosa ATCC 27853 assessed as growth inhibition after 3 to 4 days by serial plate dilution method. Summed up: as §2
Assay [7] has as its system Klebsiella pneumoniae. Put plainly: Antibacterial activity against Klebsiella pneumoniae assessed as growth inhibition after 3 to 4 days by serial plate dilution method. A digest of the protocol:
as §2

Assay [8] relates to Escherichia coli. As to the kind of experiment: Antibacterial activity against Escherichia coli ATCC 25922 assessed as growth inhibition after 3 to 4 days by serial plate dilution method. Summed up:
as §2

For assay [9], the system named is Aspergillus fumigatus. As to the kind of experiment: Antifungal activity against Aspergillus fumigatus NCIM 902 assessed as growth inhibition after 3 to 4 days by serial plate dilution method. A digest of the protocol: (§3)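 Agar of peptone, D-glucose and agar at pH 5.7, lawned with saline spore suspension and dried 1 h at 37 °C. Compounds in DMSO added to punched wells, DMSO solvent control. Triplicate plates held at 37 °C for 3–4 days. […] Ciclopiroxolamine standard.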

The subject of assay [10] is Aspergillus flavus. Put plainly: Antifungal activity against Aspergillus flavus NCIM 524 assessed as growth inhibition after 3 to 4 days by serial plate dilution method. A digest of the protocol:
as §3

The test system of assay [11] is Trichophyton mentagrophytes. As to the kind of experiment: Antifungal activity against Trichophyton mentagrophytes assessed as growth inhibition after 3 to 4 days by serial plate dilution method. Summed up:
as §3

Assay [12] relates to Talaromyces marneffei. Put plainly: Antifungal activity against Penicillium marneffei assessed as growth inhibition after 3 to 4 days by serial plate dilution method. Summed up:
as §3

Assay [13] has as its system Radical scavenging activity. As to the kind of experiment: Antioxidant activity of the compound assessed as DPPH free radical scavenging activity at 312.5 uM after 60 mins by spectrophotometric analysis relative to control. A digest of the protocol: as §1

Converted amounts (≈) assume the structure as drawn.

Turning to `S=c1n(CN2CCOCC2)nc(-c2cccs2)n1-c1ccccc1`, the inhibition in [1] came out at 87.2%; in assay [2], 68.4%; in assay [3], 79.2%; in assay [4] it was 59.1%. Besides, the MIC worked out at 12 µg/mL (≈ 33.5 µM) in assay [5]; 6.25 µg/mL (≈ 17.4 µM) in assay [6]; 6.25 µg/mL (≈ 17.4 µM) in [7]; 6.25 µg/mL (≈ 17.4 µM) in [8]; 3.12 µg/mL (≈ 8.7 µM) in assay [9]; 1.56 µg/mL (≈ 4.35 µM) in assay [10]. Also, the minimal inhibitory concentration (MIC) in [11] was found to be 1.56 µg/mL (≈ 4.35 µM); in assay [12] it was 3.12 µg/mL (≈ 8.7 µM).
On to `CCCN(CCC)Cn1nc(-c2cccs2)n(-c2ccccc2)c1=S`, for which the inhibition in assay [1] was 81.4%; in assay [2], 62.6%; in assay [3], 72.1%; in assay [4] it was 52.1%. Besides, the MIC in assay [5] worked out at 6.25 µg/mL (≈ 16.8 µM); in assay [6], 12 µg/mL (≈ 32.2 µM); in assay [7], 6.25 µg/mL (≈ 16.8 µM); in assay [8], 12 µg/mL (≈ 32.2 µM); in assay [9], 12 µg/mL (≈ 32.2 µM); in [10], 6.25 µg/mL (≈ 16.8 µM). The minimal inhibitory concentration (MIC) in assay [11] turned out to be 6.25 µg/mL (≈ 16.8 µM); in [12], 12 µg/mL (≈ 32.2 µM).
Regarding `C=CCn1c(-c2cccs2)n[nH]c1=S`, the inhibition in assay [13] turned out to be 68.8%; in [1] it was 55.5%; in [2], 45.2%; in assay [3], 47.4%; in assay [4], 40.7%. Besides, the minimal inhibitory concentration (MIC) in assay [5] was 25 µg/mL (≈ 112 µM); in assay [6] it was 12 µg/mL (≈ 53.7 µM); in assay [7], 25 µg/mL (≈ 112 µM); in assay [8], 12 µg/mL (≈ 53.7 µM); in assay [9] it was 25 µg/mL (≈ 112 µM); in assay [10], 12 µg/mL (≈ 53.7 µM). The figures for the MIC in [11] and in assay [12] were 12 µg/mL (≈ 53.7 µM) and 25 µg/mL (≈ 112 µM), respectively.
For the compound `CCn1c(-c2cccs2)nn(CN2CCN(c3cccc(C(F)(F)F)c3)CC2)c1=S`, the inhibition in assay [13] amounted to 81.6%; in assay [1], 80.2%; in [2], 61.1%; in assay [3] it was 71.3%; in assay [4] it was 52%. Also, the MIC was 1.56 µg/mL (≈ 3.44 µM) in assay [5]; 3.12 µg/mL (≈ 6.88 µM) in assay [6]; 3.12 µg/mL (≈ 6.88 µM) in assay [7]; 3.12 µg/mL (≈ 6.88 µM) in [8]; 6.25 µg/mL (≈ 13.8 µM) in [9]; 3.12 µg/mL (≈ 6.88 µM) in assay [10]. The values for the MIC in [11] and in assay [12] were 3.12 µg/mL (≈ 6.88 µM) and 6.25 µg/mL (≈ 13.8 µM), respectively.
Take `C=CCn1c(-c2cccs2)nn(CN2CCN(c3ccccc3)CC2)c1=S`: the inhibition came out at 91.6% in assay [13]; 84.1% in assay [1]; 64.4% in assay [2]; 75% in assay [3]; 54% in assay [4]. Besides, the MIC in assay [5] worked out at 6.25 µg/mL (≈ 15.7 µM); in assay [6], 12 µg/mL (≈ 30.2 µM); in assay [7], 6.25 µg/mL (≈ 15.7 µM); in assay [8] it was 12 µg/mL (≈ 30.2 µM); in [9] it was 6.25 µg/mL (≈ 15.7 µM); in assay [10], 3.12 µg/mL (≈ 7.85 µM). Also, the MIC in [11] stood at 3.12 µg/mL (≈ 7.85 µM); in assay [12], 6.25 µg/mL (≈ 15.7 µM).
Consider `C=CCn1c(-c2cccs2)nn(CN2CCOCC2)c1=S`, for which the inhibition in [13] was 95%; in [1], 89.9%; in assay [2] it was 71.2%; in assay [3] it was 83.1%; in assay [4], 62.3%. The MIC in [5] amounted to 3.12 µg/mL (≈ 9.68 µM); in [6], 6.25 µg/mL (≈ 19.4 µM); in [7] it was 6.25 µg/mL (≈ 19.4 µM); in assay [8], 6.25 µg/mL (≈ 19.4 µM); in assay [9], 3.12 µg/mL (≈ 9.68 µM); in assay [10], 1.56 µg/mL (≈ 4.84 µM). Also, the MIC came to 1.56 µg/mL (≈ 4.84 µM) in [11] and 3.12 µg/mL (≈ 9.68 µM) in [12].
For the compound `C=CCn1c(-c2cccs2)nn(CN2CCC(C)CC2)c1=S`, the inhibition in [13] is 72.4%; in [1] it was 69.7%; in assay [2] it was 53.5%; in [3] it was 68.1%; in [4], 50.1%. Further, the MIC in assay [5] worked out at 1.56 µg/mL (≈ 4.66 µM); in assay [6] it was 3.12 µg/mL (≈ 9.33 µM); in assay [7], 3.12 µg/mL (≈ 9.33 µM); in [8] it was 3.12 µg/mL (≈ 9.33 µM); in assay [9], 12 µg/mL (≈ 35.9 µM); in assay [10], 6.25 µg/mL (≈ 18.7 µM). Besides, the MIC in [11] stood at 6.25 µg/mL (≈ 18.7 µM); in [12], 12 µg/mL (≈ 35.9 µM).
`CCn1c(-c2cccs2)nn(CN2CCC(C)CC2)c1=S`: the inhibition in assay [13] turned out to be 71.3%; in assay [1], 67.6%; in [2] it was 52.5%; in assay [3], 65.2%; in [4] it was 49.2%. In addition, the minimum inhibitory concentration (MIC) was determined as 1.56 µg/mL (≈ 4.84 µM) in assay [5]; 3.12 µg/mL (≈ 9.67 µM) in assay [6]; 3.12 µg/mL (≈ 9.67 µM) in assay [7]; 3.12 µg/mL (≈ 9.67 µM) in assay [8]; 12 µg/mL (≈ 37.2 µM) in [9]; 6.25 µg/mL (≈ 19.4 µM) in [10]. Further, the MIC in assay [11] is 6.25 µg/mL (≈ 19.4 µM); in assay [12], 12 µg/mL (≈ 37.2 µM).

The values above are taken from ChEMBL document CHEMBL2375229, “Synthesis and biological activities of some novel aminomethyl derivatives of 4-substituted-5-(2-thienyl)-2,4-dihydro-3H-1,2,4-triazole-3-thiones” (2013).
